Laboratory results: PubChem BioAssay AID504382 (The Scripps Research Institute Molecular Screening Center, 2011)
Out of some 2,500 compounds screened, about 460 (18%) were called active. Only a sample is shown. Values without a mark were called inactive.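 The calls were made as follows: active = mean activation above a cutoff of low control average plus 3 SD from the earlier screen (cut at about 12% in these data); inactive = the rest.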

test: IANBD-channel fluorescence artefacts in buffer – biochemical, artefact control for cardiac RTF calcium sensitizer project, confirmation (AID 504382); details: IANBD fluorescence interference counterscreen, EC20 Ca2+, at 7.2 µM, stronger effect = higher value, scaled: EC20 calcium 0, EC100 calcium 100
Summary of the method: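 Doses – one dose of 7.2 µM, 0.7% DMSO · Buffer or medium – MOPS/KCl/MgCl2/EGTA/NTA/DTT buffer, pH 7.2 · Probe or stimulus – Ca2+ fixed at EC20, 0.472 mM · Measured by – fluorescence intensity, excitation 480 nm, emission 540 nm · Read-out – fluorescence interference versus control range · Timing – 15 min compound exposure at 25 °C · Replication – triplicate wells per compound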

SMILES	fluorescence artifact activation
CCOC(=O)CCC(=O)NCc1ccc2c(c1)cc(C)n2C	0.01%
Cc1cccc(NC(=O)c2ccc(C(=O)c3ccccc3)cc2)n1	1.13%
O=C(CS(=O)(=O)c1cn(Cc2ccc(F)cc2)c2ccccc12)N1CCOCC1	-0.02%
Cc1ccnc2nc(C(=O)OCC(=O)NCCc3ccccc3)nn12	7.51%
C[C@H](CO)N1C[C@H](C)[C@@H](CN(C)S(=O)(=O)c2cccs2)Oc2c(NC(=O)Nc3ccc4c(c3)OCO4)cccc2C1=O	2.08%
O=C(O)/C=C/C(=O)NCc1csc2ccccc12	94.3% (active)
CN(N=Nc1ccc([N+](=O)[O-])cc1)c1ccccc1	7.25%
Cc1cn2c(N)c(C=C3C=C(Cl)C(=O)C(Cl)=C3)c(=O)nc2s1	4.46%
C#CCSc1nc2[nH]ncc2c(=O)[nH]1	0.09%
Cc1ccc(N2C3=C(C(=O)CC(C)(C)C3)C(c3cn(C)nc3C)C3=C2CC(C)(C)CC3=O)cc1	8.85%
COc1ccc(C)cc1NC(=O)CC1COc2ccccc2O1 (stereo not drawn)	0.06%
O=C1S/C(=C\c2ccc(N3CCOCC3)o2)C(=O)N1Cc1c(F)cccc1Cl	226% (active)
O=C(COc1ccccc1)NC(=S)Nc1cccc(NC(=O)c2ccccc2Cl)c1	0.01%
Cc1ccc(S(=O)(=O)Nc2nc3ccccc3nc2NCc2ccco2)cc1	2.57%
CCc1ccc2c(COC(=O)CNS(=O)(=O)c3ccc(NC(C)=O)cc3)cc(=O)oc2c1	2.6%
COc1ccc(CC(=O)NNC(=O)c2ccncc2)cc1	0.18%
CCOc1cc(/C=C(\C#N)c2nc(-c3cccs3)c(NC(C)=O)s2)ccc1O	-0.03%
O=c1ccc2c(-c3ccccc3)c3ccc(O)cc3oc-2c1	12.3% (active)
Cc1ccc(-c2ccc(OC(=O)c3ccc(=O)[nH]c3)c(C)c2)cc1	4.65%
CC(=NNC(=O)c1ccncc1)c1ccc2ccccc2c1O	0.08%
N#Cc1cc(C(=O)c2cc(F)ccc2O)cn(-c2nccs2)c1=O	0.01%
CC(=O)N(C)c1ccc(C(O)(C(F)(F)F)C(F)(F)F)cc1	7.43%
Nc1ccn([C@H]2C[C@H](O)[C@@H](CO)O2)c(=O)n1	0.1%
COc1ccc2noc3c2c1C(=O)c1ccccc1-3	0.01%

SMILES	fluorescence artifact activation
Cc1nc2oc(C(=O)c3ccccc3)c(N)c2c2c1COC(C)(C)C2	233% (active)
Cc1nccc(-c2cccc(N/N=C(\C#N)C(=O)c3ccccc3)c2)n1	-0.02%
CCN(CC)CC(C(=O)N(CC)CC)P(=O)(c1ccccc1)c1ccccc1 (stereo not drawn)	1.03%
COc1ccc(CNCc2cccc(Cl)c2)cc1	0.14%
Cc1ccc(C(=O)N/C(=C/c2ccc(-c3ccc([N+](=O)[O-])cc3)o2)C(=O)NCCCN(C)C)cc1	0.29%
CCN1CCc2c(sc(NC(=O)c3ccc(S(=O)(=O)N(C)c4ccccc4)cc3)c2C(=O)NC)C1	0.31%
COc1ccc(Cn2nnc3ccccc32)cc1	0.37%
CCCCCCCC(=O)Nc1ccc(S(=O)(=O)Nc2nccs2)cc1	12.5% (active)
Cc1cccc(/C=C2/SC(=O)N(Cc3ccccc3)C2=O)n1	15.4% (active)
Cc1cc(C=C2C(=O)c3ccccc3C2=O)c(C)n1-c1ccc(Cl)cc1	-0.07%
O=C(C1CCN(Cc2ccc(OCc3ccccc3)cc2)CC1)N1CCCC1	0.13%
COc1cc(OC)c(OC)cc1/C=C/C(=O)c1ccc(NS(=O)(=O)c2ccc(C)cc2)cc1	0.29%
Cc1ccc(C(=O)N(C)CC(=O)Nc2cccc(F)c2)cc1S(=O)(=O)N1CCCCC1	0.72%
COc1ccc(N/C=C2\C(=O)CCc3c2oc2cc(Cl)c(O)c(Cl)c32)cc1	12.7% (active)
COc1ccccc1-c1nnc(SCC(=O)Nc2ccc3[nH]c(=O)[nH]c3c2)n1N	-0.06%
NC(=O)c1c[nH]c2ccccc12	288% (active)
COc1cc2c(cc1NC(=O)COC(=O)/C=C/c1ccc([N+](=O)[O-])cc1)oc1ccccc12	796% (active)
O=C1C=C(NCc2ccco2)CC(c2ccc(Cl)cc2)C1 (stereo not drawn)	0.31%
CN(C)c1ccc(/C=C/c2ccc3ccccc3n2)cc1	0.06%
CSCC(C)N1CCC(n2nccc2NC(=O)CCCc2ccccc2)CC1 (stereo not drawn)	26.2% (active)
O=C(c1ccco1)N1CCN(c2ncnc3c(-c4ccc(Cl)cc4)nsc23)CC1	43.5% (active)
COc1ccc(Sc2ccc(-c3nc4cnccn4c3NC3CCCCC3)cc2OC)cc1	0.04%
Cc1ccccc1C(=O)NCCCc1ccccc1	0.02%
CC(=O)C1=C(C)N(Cc2ccccc2)C(=O)N[C@@H]1c1cccc(C(F)(F)F)c1	-0.08%

SMILES	fluorescence artifact activation
CC1CC(C)(C)NC(=S)N1CCCC(=O)Nc1ccccc1F (stereo not drawn)	0.07%
COc1cccc(F)c1C(=O)NC(=O)Nc1ccc2nc(C)oc2c1	42.8% (active)
Cc1ccc(C)c(C(=O)CCC(=O)NCc2ccc(Cl)cc2)c1	0.14%
O=C1Nc2ccccc2/C1=C/c1cnc(-c2ccccc2)[nH]1	36.5% (active)
COc1ccc(/C=C2\SC(=O)NC2=S)cc1OC	0.32%
CCCn1c(CN2CCN(C(=O)OCC)CC2)nc2cc(NC(=O)CC)ccc21	0.01%
Nc1nnnn1/N=C/c1cc(Cl)cc(Cl)c1O	0.11%
N=C1c2ccccc2CN1c1ccc(S(=O)(=O)N2CCCCC2)cc1	9.61%
O=S(=O)(Nc1nc2ccccc2nc1NCCO)c1cccc(Cl)c1	57.1% (active)
COc1ccc(CN=C2NC(=O)CC(C(=O)Nc3ccc(F)cc3)S2)cc1 (stereo not drawn)	1.74%
Cn1c(=O)cc(SCC(=O)NCC2COc3ccccc3O2)c2ccccc21 (stereo not drawn)	0.03%
CCOc1ccc(NC(=O)c2cccc(OC(=S)N3CCOCC3)c2)cc1	0%
CCn1c(C(C)NC(C)=O)nc2ccccc21 (stereo not drawn)	2.7%
COc1ccc(NC(=O)C2CC2)cc1OC1CCCC1	0.04%
Cc1nc2c(C#N)cnn2c2c1CCN(Cc1ccccc1)N2C	138% (active)
COC(=O)c1sccc1NC(=O)CSCC(=O)O	0.05%
CCc1ccc(NC(=O)C2CCN(S(=O)(=O)c3ccc4[nH]c(=O)ccc4c3)CC2)cc1	0.08%
CCOC(=O)Cn1c(=NC(=O)c2cc(-c3cccs3)nc3ccccc23)sc2cc(S(N)(=O)=O)ccc21	-0.11%
CCOC(=O)/C(C#N)=C\C=C1C=CN(C)C=C1	0.04%
Cc1nnc(N2CCOCC2)c2nn(-c3cccc(Cl)c3)c(C)c12	0.16%
COc1cc([N+](=O)[O-])ccc1NC(=O)COC(=O)c1n[nH]c2ccccc12	0.03%
COc1ccc(-c2nnc(-c3cccnc3)o2)cc1	15.1% (active)
CC(C)Sc1nc2ccc(Br)cc2[nH]1	10.8%
CN1C(=CC=C2C=C(I)C(=O)C(I)=C2)C(C)(C)c2ccccc21	0.22%

SMILES	fluorescence artifact activation
C[C@@H]1C=C(C(=O)N2CCOCC2)O[C@H](OCc2ccc(CO)cc2)C1	0.97%
COCCn1c(C)cc(C(=O)COC(=O)c2ccc(Cl)c(S(N)(=O)=O)c2)c1C	3.98%
CN1C(=O)c2cccc3c(N(C)C)ccc(c23)C1=O	70.1% (active)
O=C(Nc1ccc(F)cc1F)c1ccc(COc2c(F)c(F)cc(F)c2F)o1	-0.01%
CCOC(=O)C(C(=O)Nc1cccc(C)n1)C1CCCCC1 (stereo not drawn)	-0.06%
COCc1cc(C)n(CC(=O)Nc2ccccc2C(=O)OC)c(=O)c1C#N	5.24%
Cc1ccc(S(=O)(=O)N2CCN(c3ncccn3)CC2)cc1C	-0.05%
COc1ccccc1N1C(=O)c2cccc3c(N(C)CCO)ccc(c23)C1=O	0.41%
CCn1cc(C(=O)NCCC(=O)NCCO)c(=O)c2cc3c(cc21)OCO3	9.79%
CCOCCCn1c(=NC(=O)c2cccs2)c(C#N)cc2c(=O)n3cccc(C)c3nc21	1.11%
CCOC(=O)c1ccc[n+](CC(=O)Nc2cc(C(F)(F)F)ccc2Cl)c1	2.39%
CCCN(CCC)C(=O)C1c2ccccc2Oc2ccccc21	3.9%
COc1ccc(C2c3ccc(O)cc3Oc3ncn(Cc4ccccc4)c(=N)c32)cc1OC (stereo not drawn)	0.06%
CCC1SC(=Nc2cccc(C)c2)NC1=O (stereo not drawn)	50% (active)
O=C1N(c2cccc(Cl)c2)C(c2ccccc2)N2CCCN12 (stereo not drawn)	-0.04%
COc1cc(C2C=C(c3cccs3)Nc3ncnn32)cc(OC)c1OC (stereo not drawn)	0.2%
Cc1cccc(OCc2nn[nH]n2)c1C	1.02%
CCOc1cc(C2C(C#N)=C(N)OC(C)=C2C(C)=O)cc(Br)c1O (stereo not drawn)	37.6% (active)
CCOCCc1nnc(NC(=O)COC)s1	0.06%
CCN1/C(=C/C=C2/SC(=Nc3cccc4ncccc34)N(C)C2=O)Sc2ccccc21	11.5%
COc1ccc(-c2nn(CCC(=O)O)cc2/C=C2\SC(N)=NC2=O)cc1	0%
